Measured values taken from ChEMBL document CHEMBL1145014, “8-Aza-immucillins as transition-state analogue inhibitors of purine nucleoside phosphorylase and nucleoside hydrolases” (J Med Chem, 2003).

Tests used:
[1] = Inhibitory activity of compound against inosine-uridine nucleoside hydrolase (IU-NH) from crithidia fasciculata
In short: (§1)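 Values are inhibition constants (Ki) against the nucleoside hydrolases: nonspecific inosine-uridine NH from *Crithidia fasciculata* and purine-specific inosine-adenosine-guanosine NH from *Trypanosoma brucei brucei*.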

[2] = Inhibitory activity of compound against […] inosine-adenosine-guanosine nucleoside hydrolase (IAG-NH) from Trypanosoma brucei; in short: as §1
[3] = target: T1, Purine nucleoside phosphorylase (Bos taurus) (UniProt P55859)
T1 sequence (whole entry): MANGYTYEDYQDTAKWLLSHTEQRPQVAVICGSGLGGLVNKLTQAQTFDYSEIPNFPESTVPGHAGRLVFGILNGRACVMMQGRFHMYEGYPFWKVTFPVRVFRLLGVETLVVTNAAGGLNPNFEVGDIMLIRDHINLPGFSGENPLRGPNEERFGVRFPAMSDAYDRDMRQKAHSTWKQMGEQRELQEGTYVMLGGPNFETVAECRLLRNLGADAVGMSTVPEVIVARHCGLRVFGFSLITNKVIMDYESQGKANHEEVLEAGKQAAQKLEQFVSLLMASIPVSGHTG

[4] = target: T2, Purine nucleoside phosphorylase (Homo sapiens) (UniProt P00491)
T2 sequence (whole entry): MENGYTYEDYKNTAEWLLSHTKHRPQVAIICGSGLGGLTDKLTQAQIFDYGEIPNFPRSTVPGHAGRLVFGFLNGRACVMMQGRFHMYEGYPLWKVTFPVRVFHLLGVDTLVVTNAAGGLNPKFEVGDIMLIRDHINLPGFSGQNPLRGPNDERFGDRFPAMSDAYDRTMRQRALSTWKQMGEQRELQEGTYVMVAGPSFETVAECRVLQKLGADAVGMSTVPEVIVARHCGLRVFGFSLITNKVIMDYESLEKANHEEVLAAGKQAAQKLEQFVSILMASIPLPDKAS

[5] = target: T3, Purine nucleoside phosphorylase (Bos taurus, UniProt P55859); test: Inhibitory activity of compound against bovine purine nucleoside phosphorylase (PNP)
T3 sequence (P55859 whole entry): T1 sequence (whole entry)

[6] = target: T4, Purine nucleoside phosphorylase (Homo sapiens, UniProt P00491); test: Inhibitory activity of compound against human purine nucleoside phosphorylase (PNP)
T4 sequence (P00491 whole entry): T2 sequence (whole entry)

Row | SMILES | Ki [1] | Ki [2] | K6 [3] | K6 [4] | Ki [5] | Ki [6]
1 | NC(=O)c1[nH]cc(C2N[C@H](CO)[C@H](O)[C@@H]2O)c1N (stereo partly specified) | 3 nM | 23 nM |  |  |  | 
2 | O=c1[nH]cnc2c([C@@H]3N[C@H](CO)[C@@H](O)[C@H]3O)c[nH]c12 [FORODESINE] | 42 nM | 24 nM | 4e-05 s⁻¹ | 0.0015 s⁻¹ | 0.023 nM | 
3 | Nc1ncnc2c(C3N[C@H](CO)[C@H](O)[C@@H]3O)n[nH]c12 (stereo partly specified) | 150 nM | 14000 nM |  |  |  | 
4 | NC(=O)c1[nH]nc(C2N[C@H](CO)[C@H](O)[C@@H]2O)c1N (stereo partly specified) | 4800 nM | 3700 nM | 0.019 s⁻¹ |  | 0.06 nM | 0.096 nM
5 | Nc1nc2c([C@@H]3N[C@H](CO)[C@@H](O)[C@H]3O)c[nH]c2c(=O)[nH]1 |  |  | 0.00019 s⁻¹ | 0.0015 s⁻¹ | 0.03 nM | 0.029 nM
6 | OC[C@H]1N[C@@H](c2n[nH]c3c(O)ncnc23)[C@H](O)[C@@H]1O | 1600 nM | 13900 nM | 0.021 s⁻¹ | 0.013 s⁻¹ | 0.042 nM | 0.104 nM
7 | Nc1[nH]cnc2c(C3N[C@H](CO)[C@H](O)[C@@H]3O)cnc1-2 (stereo partly specified) | 7.2 nM | 0.9 nM |  |  |  | 
